Assay outcomes: PubChem BioAssay, several laboratories
LANA-H2A inh: blockers of LANA interaction with H2A/H2B – biochemical, FP readout, HTS, primary screen. hit rate 0.6% among 320,000. inhibition, % (test concentration not listed). cell-free LANA-H2A/H2B peptide, fluorescence polarization; in the data active = inhibition mostly above about 10%, no sharp cut-off; inactive = mostly below about 6.7%
DSG3 Ab inh: inhibitors of pemphigus antibody binding to DSG3, primary screen, biochemical, bead-based, flow cytometry, scFv-GFP; Desmoglein-3 (Homo sapiens), P32926; DSG3-coupled beads, scFv-anti-DSG3-GFP binding; stronger effect = lower value; binding (percent of control), % at 10 µM; hit rate 0.48% among 310,000;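 active = binding more than 3 SD below its plate's average and above zero; inconclusive = below that plate limit but binding exactly zero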
T cell modulator: modulators of CD8 T cell-vesicle binding, primary screen, mouse 2C CD8+ T cells, flow cytometry | 2C CD8+ T cell-vesicle binding; stronger effect = lower value | response (vesicle binding), % at 7 µM | hit rate 0.068% among 330,000;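 active = response, share of CD8 T cells binding vesicles, and their 90th percentile fluorescence all below set limits, cut at about 80% in these data, passing the limit was not always enough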;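 note: values below 100% mean blocked vesicle binding to the CD8+ T cells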
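Benchmarks: naked versus QL9-loaded vesicles / Assay system: purified 2C TCR transgenic mouse naive CD8+ T cells / Technique: high-throughput flow cytometry with anti-B7-1 and anti-CD8 staining / Timing: Cell–vesicle co-incubation 1.5 h at 37 °C, staining 20 min on ice / Read-out: percent CD8+ FL2 mean versus row control / Probe or stimulus: QL9-loaded Drosophila micro-vesicles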
HDAC3 inh: HDAC3 deacetylase inhibitors, primary screen, biochemical, fluorescence, cell-free homogeneous. inhibition, % at 8.3 µM. Histone deacetylase 3 (Homo sapiens), O15379. hit rate 0.15% among 320,000. recombinant HDAC3, fluorogenic peptide/trypsin coupled. AID 2718, 2010; in the data active = inhibition above about 26%, passing the limit was not always enough; inconclusive = no clear call, values can overlap the other calls
Target sequence (O15379 whole entry, looked up): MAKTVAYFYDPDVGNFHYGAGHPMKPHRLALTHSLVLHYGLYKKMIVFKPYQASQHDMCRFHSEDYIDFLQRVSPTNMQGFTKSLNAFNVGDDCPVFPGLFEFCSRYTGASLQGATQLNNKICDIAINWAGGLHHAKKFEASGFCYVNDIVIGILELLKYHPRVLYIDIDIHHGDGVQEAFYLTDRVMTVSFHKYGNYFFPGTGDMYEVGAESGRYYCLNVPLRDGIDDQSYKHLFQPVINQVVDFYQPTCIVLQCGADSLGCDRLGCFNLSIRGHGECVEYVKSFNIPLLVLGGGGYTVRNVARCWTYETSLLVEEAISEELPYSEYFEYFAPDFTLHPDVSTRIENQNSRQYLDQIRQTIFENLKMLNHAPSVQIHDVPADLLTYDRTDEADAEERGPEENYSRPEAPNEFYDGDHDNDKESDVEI
Arr AP2 block: inhibitors of beta-arrestin/AP2 binding, primary screen, biochemical, GPCR trafficking, flow cytometry | beta-arrestin 1 C-terminal peptide binding to AP2 beta2-adaptin appendage (human) | FITC-arrestin peptide / GST-AP2 beads; AP2 beta2 appendage carries R879A mutation | inhibition, % at 10 µM | hit rate 0.31% among 340,000 | AID 504490, 2011;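 active = inhibition above a set limit, near 3 SD of compounds lacking own fluorescence, cut at about 54% in these data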;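 note: plate controls were DMSO wells for no effect and 5 µM unlabelled arrestin peptide for full effect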
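Material – GST-tagged AP2 beta2-adaptin appendage (R879A) on 4 µm glutathione beads · Probe or stimulus – fluorescein-tagged arrestin peptide at 50 nM final · Timing – 12 min plus 1 h, RT · Detection – bead flow cytometry, FITC channel · Read-out basis – inhibition as reduced fluorescein signal on beads, percent · Medium – PBS plus Tween 20 (0.05%) and BSA (0.1%)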
An asterisk follows results filed as active; i = inactive; ? = inconclusive; . = not tested or not shown; + = active, no number; ! = a repeat was not active. A selection: hits, their analogues and other compounds. The true share with any hit is near 1.5%.

SMILES	LANA-H2A inh	DSG3 Ab inh	T cell modulator	HDAC3 inh	Arr AP2 block
O=C(O)C1Nc2c(C(=O)N3CCOCC3)cccc2C2C=CCC12 (stereo not drawn)	0	86	232	-3	27
COc1ccc(N2CC(C(=O)NCc3nnnn3-c3ccc(C)c(C)c3)CC2=O)cc1 (stereo not drawn)	-1	100	351	4	8
COc1ccc(C(=O)NCc2nnc(SCC(=O)N3CCc4ccccc43)n2C2CCCCC2)cc1	1	89*	252	0	44
O=C(NC1CCCCC1)C1CCN(C(=O)c2ccc(Cl)cc2)CC1	2	100	248	-3	8
COc1ccccc1CNC(=O)c1cnc2ccccn2c1=O	1	99	404	11	4
Cc1cc(C2(c3ccc(O)c(C)c3)OC(=O)c3ccccc32)ccc1O	-3	110	173	7	3
CC(=O)N1CCN(S(=O)(=O)c2cccc(C(=O)OCC(=O)NCc3ccccc3Cl)c2)CC1	.	100	.	.	.
O=C(c1ccccc1)c1cc2ccc(O)cc2oc1=O	41*	101	395	0	3
O=C1CS/C(=N/N=C/c2ccncc2)N1	0	81*	169	6	-6
COc1ccc(NC(=O)C2OC3OC(C)(C)OC3C3OC(C)(C)OC23)cc1 (stereo not drawn)	27*	.	388	0	14
Cc1ccc(OC(C)C(=O)Nc2ccc3c(c2)n(C)c(=O)n3C)c(C)c1 (stereo not drawn)	-3	131	974	-3	-1
COc1ccc(CN(C)Cc2c(O)ccc3cc(Br)ccc23)cc1OC	-1	.	298	1	-1
Cc1nn(C)cc1C(C(=O)NC1CCCCC1)N(Cc1ccccc1Cl)C(=O)c1cnccn1 (stereo not drawn)	3	96	489	-10	-7
Cc1cc(O)c(-c2cc(C(=O)NCc3ccc4c(c3)OCO4)[nH]n2)cc1C	-1	82*	267	6	9
Cc1cc(NC(=S)NC(=O)c2ccco2)c2ccccc2n1	17*	83	220	8	0
O=C(OCc1nnc(-c2ccccc2)o1)c1cc([N+](=O)[O-])ccc1Cl	1	71*	192	4	-11
O=C(CSc1ncnc2ccccc12)c1ccco1	1	118	598	40*	17
NC(=O)c1ccc(N=Nc2c(O)c3ccccc3[nH]c2=O)cc1	1	.	141	6	.
Cc1nc(NC(=O)/C=C/c2ccccc2)sc1C(=O)Nc1ccc(Cl)cc1	3	80	845	-33	-10
Cc1ccc2cc3c(=O)n(C)cc(C=O)c3nc2c1	.	99	.	.	8
C=Cc1c(C)c2cc3[nH]c(cc4nc(cc5nc(cc1[nH]2)C(C)=C5CCC(=O)O)C(CCC(=O)O)=C4C)c(C)c3C=C	-2	25*!	74	-1	8
Cc1cccc(OCc2nnc(SCC(=O)Nc3ccc(C)c(C)c3)o2)c1	-4	66*	562	-4	6
Cc1onc(-c2c(Cl)cccc2Cl)c1C(=O)Nc1ccc2c(c1)OCCO2	-2	92	324	12	-2
Cc1ccc(C(=O)C(C)OC(=O)Cn2[nH]c(=O)c3ccccc3c2=O)cc1C (stereo not drawn)	-3	122	203	-6	48
Cc1onc(-c2c(F)cccc2Cl)c1C(=O)c1ccc(F)cc1	-7	64*	323	0	36
SMILES	LANA-H2A inh	DSG3 Ab inh	T cell modulator	HDAC3 inh	Arr AP2 block
COc1cccc(C(=O)Nc2ccc(N3CCN(S(C)(=O)=O)CC3)cc2)c1	1	99	376	2	-1
COc1ccc(C(=O)N2CCN(c3ccc(C(C)=O)cc3)CC2)cc1S(=O)(=O)N1CCCC1	0	?	594	9	-20
Cc1ccc(-n2c(CNC(=O)c3cccs3)nnc2SCC(=O)NO)cc1	0	102	449	53*	-12
CC(=O)Nc1ccc(S(=O)(=O)NCc2ccc3c(c2)cc(C)n3C)cc1	-7	80*	522	0	5
Cc1cccc(C)c1NC(=O)COC(=O)c1c2c(nc3ccccc13)/C(=C\c1ccc3c(c1)OCO3)CCC2	63*	115	344	4	-3
COc1ccc(S(=O)(=O)N2CCCC(C(=O)N3CCN(Cc4ccccc4)CC3)C2)cc1Cl (stereo not drawn)	.	102	.	.	.
Cc1ccc(NC(=O)CCCn2nc(C)c3c(C)n(-c4ccccc4)nc3c2=O)c(Cl)c1	-1	95	209	-1	-11
O=C(CSc1nc(-c2ccccc2)nn1C(=O)c1ccccc1)Nc1cccc([N+](=O)[O-])c1	0	109	401	41*	17
CC1CC(C)CN(c2nc3c(c(=O)n(C)c(=O)n3C)n2CCSc2ncccn2)C1 (stereo not drawn)	22*	100	705	-12	1
Cc1ccc(-c2nc(NC(=O)CSc3cc(C)c4ccccc4n3)ns2)cc1	-3	-0.3*	145	2	-1
CN(C)C(=S)NC(=O)C(c1ccccc1)c1ccccc1	-2	-12*	506	-1	24
O=S(=O)(c1ccc(=S)[nH]c1)N1CCOCC1	1	108	651	4	1
CCOC(=O)C(=O)c1csc(NC(=O)COc2ccc(N(C)S(=O)(=O)c3ccc(F)cc3)cc2)n1	-2	73*	234	-3	-4
CCC(C(=O)NC1CCCCC1)n1nc(C)c2c(C)n(-c3ccccc3)nc2c1=O (stereo not drawn)	1	103	403	-2	12
Cc1c(C(=O)NCCN2CCOC2=O)oc2c(F)cccc12	2	106	266	-5	-3
O=C(Nc1ccccc1C(=O)N/N=C/c1ccco1)c1ccc(Cl)cc1	+	99	171	7	-1
O=C(NCCc1nc2ccccc2[nH]1)/C(=C/c1ccco1)NC(=O)c1ccc(Br)cc1	-6	107	370	3	4
CC(C)NC(=O)c1nn2c(C(F)(F)F)cc(-c3ccco3)nc2c1Cl	43*	100	308	-2	14
COc1ccc(CNS(=O)(=O)c2csc(C(N)=O)c2)cc1OC	5	92	384	4	-18
Cc1ccc(NC(=O)C(C)OC(=O)CCN=C2NS(=O)(=O)c3ccccc32)cc1 (stereo not drawn)	5	103	493	1	-15
COc1cc(NC(=S)N2CCN(C)CC2)cc(OC)c1	9.7*	111	522	0	-11
Cc1ccc(NCc2nnc(SCC(=O)c3ccc4c(c3)OCCO4)o2)c(C)c1	0	99	550	85*	22
Fc1ccc(CSc2ncnc3c2oc2ccccc23)cc1	-3	69*	241	6	8
CC(C)(C)c1ccc(CNC(=O)C2CCCN2C(=O)Nc2ccccc2)cc1 (stereo not drawn)	4	93	79	-5	1
CCC(C(=O)NC1CC1)n1nc(C)c2c(C)n(-c3ccccc3)nc2c1=O (stereo not drawn)	19*	122	472	-2	-9
